Columns and labels:
Cytochrome P450 2D6 [1] = molecular target: T1, Cytochrome P450 2D6 (Homo sapiens, UniProt P10635, F120A); assay: Vmax for oxidation to 3,4-OH-MA by cytochrome P450 2D6 (Phe120Ala mutant); expressed in 10E5 fluorescence units min-1 nmol-1 CYP; format: ADME
Outline: (§1)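 E. coli membranes expressing His-tagged wild-type or Phe120Ala CYP2D6 (25 nM CYP) were incubated in 50 mM KPi pH 7.4 with 5 mM MgCl2. Substrate was tested at 10 concentrations, 0–200 µM. After 5 min preincubation at 37 °C, an NADPH-regenerating system was added (0.2 mM NADPH final). Reactions ran 10 min and were stopped with HClO4. Products were separated by C18 HPLC and read by fluorescence (ex 280/em 320 nm). Km and Vmax came from nonlinear regression of peak areas; at least two independent experiments.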

Cytochrome P450 2D6 [2] = molecular target: T1, Cytochrome P450 2D6; assay: Vmax for oxidation to N-OH-MDMA by cytochrome P450 2D6 (Phe120Ala mutant); expressed in 10E5 fluorescence units min-1 nmol-1 CYP; format: ADME; outline: as §1
Cytochrome P450 2D6 [3] = molecular target: Cytochrome P450 2D6 (Homo sapiens, UniProt P10635); assay: Vmax for oxidation to 3,4-OH-MA by cytochrome P450 2D6 (wild type pSP19T7LT); expressed in 10E5 fluorescence units min-1 nmol-1 CYP; format: ADME; outline: as §1
Cytochrome P450 2D6 [4] = molecular target: T1, Cytochrome P450 2D6; assay: Vmax for oxidation to 3,4-OH-MA by cytochrome P450 2D6 (Phe120Ala mutant); expressed as 10E5 fluorescence units min-1 nmol-1 CYP; expressed in 10E5 fluorescence units min-1 nmol-1 CYP; format: ADME; outline: as §1
CCCNC(C)Cc1ccc2c(c1)OCO2 [5] = assay: (§2) Michaelis-Menten constant for oxidation to MDA by cytochrome P450 2D6 (Phe120Ala mutant); format: ADME, Homo sapiens; outline: as §1
CCNC(C)Cc1ccc2c(c1)OCO2 [6] = assay: as §2; format: ADME, Homo sapiens; outline: as §1
CNC(C)Cc1ccc2c(c1)OCO2 [7] = assay: as §2; format: ADME, Homo sapiens; outline: as §1
[8] = tested on: CN[C@@H](C)Cc1ccc2c(c1)OCO2; assay: as §2; format: ADME, Homo sapiens; outline: as §1
[9] = tested on: CN[C@H](C)Cc1ccc2c(c1)OCO2; assay: as §2; format: ADME, Homo sapiens; outline: as §1
CCCNC(C)Cc1ccc2c(c1)OCO2 [10] = assay: (§3) Michaelis-Menten constant for oxidation to 3,4-OH-MA by cytochrome P450 2D6 (Phe120Ala mutant); format: ADME, Homo sapiens; outline: as §1
CCNC(C)Cc1ccc2c(c1)OCO2 [11] = assay: as §3; format: ADME, Homo sapiens; outline: as §1
CNC(C)Cc1ccc2c(c1)OCO2 [12] = assay: as §3; format: ADME, Homo sapiens; outline: as §1
[13] = tested on: CN[C@@H](C)Cc1ccc2c(c1)OCO2; assay: as §3; format: ADME, Homo sapiens; outline: as §1
[14] = tested on: CN[C@H](C)Cc1ccc2c(c1)OCO2; assay: as §3; format: ADME, Homo sapiens; outline: as §1
CCCNC(C)Cc1ccc2c(c1)OCO2 [15] = assay: (§4) Michaelis-Menten constant for oxidation to N-OH-MDMA by cytochrome P450 2D6 (Phe120Ala mutant); format: ADME, Homo sapiens; outline: as §1
CCNC(C)Cc1ccc2c(c1)OCO2 [16] = assay: as §4; format: ADME, Homo sapiens; outline: as §1
CNC(C)Cc1ccc2c(c1)OCO2 [17] = assay: as §4; format: ADME, Homo sapiens; outline: as §1
[18] = tested on: CN[C@@H](C)Cc1ccc2c(c1)OCO2; assay: as §4; format: ADME, Homo sapiens; outline: as §1
[19] = tested on: CN[C@H](C)Cc1ccc2c(c1)OCO2; assay: as §4; format: ADME, Homo sapiens; outline: as §1
[20] = substrate: CCCNC(C)Cc1ccc2c(c1)OCO2; assay: (§5) Michaelis-Menten constant for oxidation to 3,4-OH-MA by cytochrome P450 2D6 (wild type pSP19T7LT); format: ADME, Homo sapiens; outline: as §1
[21] = substrate: CNC(C)Cc1ccc2c(c1)OCO2; assay: as §5; format: ADME, Homo sapiens; outline: as §1
[22] = substrate: CN[C@@H](C)Cc1ccc2c(c1)OCO2; assay: as §5; format: ADME, Homo sapiens; outline: as §1
[23] = substrate: CN[C@H](C)Cc1ccc2c(c1)OCO2; assay: as §5; format: ADME, Homo sapiens; outline: as §1

T1 sequence (P10635 whole entry F120A): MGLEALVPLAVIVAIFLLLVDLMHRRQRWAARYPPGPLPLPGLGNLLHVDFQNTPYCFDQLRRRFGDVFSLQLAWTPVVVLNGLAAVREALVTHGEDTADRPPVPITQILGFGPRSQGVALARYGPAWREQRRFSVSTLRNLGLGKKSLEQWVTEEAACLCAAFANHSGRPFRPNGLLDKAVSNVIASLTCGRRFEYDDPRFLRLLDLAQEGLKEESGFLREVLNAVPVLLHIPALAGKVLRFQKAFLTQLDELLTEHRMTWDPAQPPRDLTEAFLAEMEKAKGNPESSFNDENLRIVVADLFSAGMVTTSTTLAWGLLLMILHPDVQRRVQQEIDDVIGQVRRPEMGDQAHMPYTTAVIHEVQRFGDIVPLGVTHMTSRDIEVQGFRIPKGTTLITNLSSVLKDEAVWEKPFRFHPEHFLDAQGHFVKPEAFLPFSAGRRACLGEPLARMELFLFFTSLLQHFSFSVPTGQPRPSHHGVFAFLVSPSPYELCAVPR

Molecule `CCNC(C)Cc1ccc2c(c1)OCO2` (stereo not drawn) has a Vmax (Cytochrome P450 2D6 [1]) of 2.9, a Vmax (Cytochrome P450 2D6 [2]) of 1.4 and a Vmax (Cytochrome P450 2D6 [3]) of 1.2.

Molecule `CN[C@@H](C)Cc1ccc2c(c1)OCO2` has a Vmax (Cytochrome P450 2D6 [2]) of 8.4 and a Vmax (Cytochrome P450 2D6 [4]) of 2.4.

Molecule `CCCNC(C)Cc1ccc2c(c1)OCO2` (stereo not drawn) has a Vmax (Cytochrome P450 2D6 [1]) of 7.5, a Vmax (Cytochrome P450 2D6 [2]) of 3 and a Vmax (Cytochrome P450 2D6 [3]) of 1.3.

For `CN[C@H](C)Cc1ccc2c(c1)OCO2`, the Vmax (Cytochrome P450 2D6 [1]) was 2.4, the Vmax (Cytochrome P450 2D6 [2]) was 10.7 and the Vmax (Cytochrome P450 2D6 [3]) was 1.2.

`CNC(C)Cc1ccc2c(c1)OCO2` (stereo not drawn) [MIDOMAFETAMINE] showed a Vmax (Cytochrome P450 2D6 [1]) of 2.2 and a Vmax (Cytochrome P450 2D6 [3]) of 1.2.

For “Cytochrome P450 2D6 (Homo sapiens; F120A)”, the Km (CCCNC(C)Cc1ccc2c(c1)OCO2 [5]) was 9.1 µM, the kcat (CCCNC(C)Cc1ccc2c(c1)OCO2 [5]) was 0.122 s⁻¹ and the Km (CCNC(C)Cc1ccc2c(c1)OCO2 [6]) was 4.5 µM. It also gave a kcat (CCNC(C)Cc1ccc2c(c1)OCO2 [6]) of 0.07 s⁻¹, a Km (CNC(C)Cc1ccc2c(c1)OCO2 [7]) of 14.5 µM and a kcat (CNC(C)Cc1ccc2c(c1)OCO2 [7]) of 0.0583 s⁻¹. It also gave a Km [8] of 10.3 µM, a kcat [8] of 0.0633 s⁻¹ and a Km [9] of 26.1 µM. The kcat [9] was 0.0983 s⁻¹, the Km (CCCNC(C)Cc1ccc2c(c1)OCO2 [10]) was 5.2 µM and the Km (CCNC(C)Cc1ccc2c(c1)OCO2 [11]) was 3.3 µM. For the same molecule, the Km (CNC(C)Cc1ccc2c(c1)OCO2 [12]) was 11.8 µM, the Km [13] was 4.9 µM and the Km [14] was 13.2 µM. The Km (CCCNC(C)Cc1ccc2c(c1)OCO2 [15]) was 28 µM, the Km (CCNC(C)Cc1ccc2c(c1)OCO2 [16]) was 5.7 µM and the Km (CNC(C)Cc1ccc2c(c1)OCO2 [17]) was 11.2 µM. For the same molecule, the Km [18] was 6.9 µM and the Km [19] was 20.6 µM.

B1: Cytochrome P450 2D6 (Homo sapiens) (protein)
chain: MGLEALVPLAVIVAIFLLLVDLMHRRQRWAARYPPGPLPLPGLGNLLHVDFQNTPYCFDQLRRRFGDVFSLQLAWTPVVVLNGLAAVREALVTHGEDTADRPPVPITQILGFGPRSQGVFLARYGPAWREQRRFSVSTLRNLGLGKKSLEQWVTEEAACLCAAFANHSGRPFRPNGLLDKAVSNVIASLTCGRRFEYDDPRFLRLLDLAQEGLKEESGFLREVLNAVPVLLHIPALAGKVLRFQKAFLTQLDELLTEHRMTWDPAQPPRDLTEAFLAEMEKAKGNPESSFNDENLRIVVADLFSAGMVTTSTTLAWGLLLMILHPDVQRRVQQEIDDVIGQVRRPEMGDQAHMPYTTAVIHEVQRFGDIVPLGVTHMTSRDIEVQGFRIPKGTTLITNLSSVLKDEAVWEKPFRFHPEHFLDAQGHFVKPEAFLPFSAGRRACLGEPLARMELFLFFTSLLQHFSFSVPTGQPRPSHHGVFAFLVSPSPYELCAVPR
In the case of B1, the Km [20] is reported as 1 µM, the Km [21] is reported as 1.9 µM and the Km [22] is reported as 3.3 µM. The kcat [22] was 0.02 s⁻¹ and the Km [23] was 2.7 µM.
